Granule exo inh: lytic granule exocytosis inhibition; TALL-104 LAMP-1 surface exposure, flow cytometry; cells stimulated with thapsigargin and PMA; inhibition, % at 10 µM; 360,000 tested, 0.66% active;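 active = inhibition above about 55%, limit read from the data; inconclusive = no clear call, values can overlap the other calls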
CSN inh: inhibitors of human CSN-mediated cullin deneddylation. Q92905. Purified CSN, SCF-Nedd8-OG deneddylation, fluorescence polarization. inhibition, % at 12.5 µM. 360,000 tested, 0.38% active. AID 651999;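 active = pattern-corrected inhibition above about 35%, with an unprinted fluorescence ratio check between 0.5 and 1.5, limit read from the data, passing the limit was not always enough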
Target sequence (Q92905 whole entry, looked up, one chain of several): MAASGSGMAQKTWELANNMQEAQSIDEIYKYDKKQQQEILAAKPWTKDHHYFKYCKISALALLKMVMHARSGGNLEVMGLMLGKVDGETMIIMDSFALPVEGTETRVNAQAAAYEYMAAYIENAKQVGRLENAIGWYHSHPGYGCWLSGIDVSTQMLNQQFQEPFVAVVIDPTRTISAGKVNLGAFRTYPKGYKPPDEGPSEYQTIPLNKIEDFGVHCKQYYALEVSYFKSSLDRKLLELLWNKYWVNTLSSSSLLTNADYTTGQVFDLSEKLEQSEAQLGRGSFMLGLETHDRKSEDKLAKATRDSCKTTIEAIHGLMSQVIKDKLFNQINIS
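test system = HEK293T-derived human Csn5 enzyme | amount = 0.24 nM Csn5 enzyme, final concentration | medium = Tris/NaCl/DTT buffer, pH 7.5 | schedule = 90 min reaction at room temperature | signal = FP | evaluation = inhibition of Csn5 cleavage, % | compound dosing = single dose of 12.5 µM compound with 0.25% DMSO | probe or stimulus = 10 nM SCFSkp2-Nedd8OG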
Myeloid diff 2: myeloid differentiation induction; ER-HoxA9 myeloid progenitors, lysozyme-GFP differentiation, flow cytometry; calls only at 10 µM; 360,000 tested, 1% active;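 active = normalized GFP-positive differentiation at or above the plate's own cutoff, the solvent-only control mean plus 3 SD; inconclusive = no clear call, values can overlap the other calls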;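 note: cells exposed to compound for four days before flow analysis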
HNF4A DNA FP: change in binding of human HNF4 alpha to DNA. P41235. HNF4a-FITC DNA binding, fluorescence polarization, 1 h. 360,000 tested, 0.3% active. activity change, % at 10 µM; in the data active = activity change above about 30%, passing the limit was not always enough
Myeloid diff CP1: compounds promoting myeloid differentiation; shares compounds with Myeloid diff 2; ER-HoxA9 myeloid progenitors, GFP/Mac1 double-positive flow; calls only; 2,300 tested, 2% active; AID 651706;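 active = share of green or green-and-red cells above 9 and 9% in run 1 or 4 and 3% in run 2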
GFP autofluor: counter-screen for myeloid differentiation promoters: compound fluorescence; shares compounds with Myeloid diff 2; ER-HoxA9 myeloid progenitors, no estrogen, GFP autofluorescence flow cytometry; vehicle wells 0%, positive control 100%; fluorescence response, % (no concentration beside the values); 2,300 tested, 7.4% active; AID 651707;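 active = over 5% cells positive for green fluorescent reporter, or over 2% positive for both it and APC stain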
Each line names hits and unclear results; the compound was inactive in the other large screens (follow-up assays come after a bar, where shown). Compounds with a hit are over-represented: about 2.2% of the library has one in this group of screens.

Cc1cccc(N2CCN(C(=S)NCCc3ccccc3)CC2)c1C	Myeloid diff 2 active | Myeloid diff CP1 inactive | GFP autofluor inactive
COc1ccc([C@@H]2[C@@H]3C(=O)N(C(C)(C)C)C(=O)[C@@H]3[C@]3(C)C(=O)N(c4cccc(Cl)c4)C(=O)N23)cc1	none
Cc1cccc(N2CCN(C(=O)NCc3ccc(Cl)cc3)CC2)c1	none | Myeloid diff CP1 inactive | GFP autofluor inactive
Cc1nn(-c2ccccc2)c(C)c1NC(=O)COc1ccc([N+](=O)[O-])cc1	none
Cn1cc(CCCC(=O)NCc2ccc(F)cc2)c2ccccc21	none
CC(=O)c1c(O)cc(=O)n(-c2ccccc2)c1-c1ccc(C)cc1	none | Myeloid diff CP1 inactive | GFP autofluor inactive
CC1CCc2c(sc(Nc3nc4c(F)cccc4s3)c2C(N)=O)C1 (centres undefined)	Granule exo inh 84.8, Myeloid diff 2 active, HNF4A DNA FP 36.9 | Myeloid diff CP1 inactive | GFP autofluor 6.4
COc1ccc(-c2ccc3[nH]c4c(c3c2)CCN2C[C@@H]([C@H](C)O)[C@@H](N(C)C(=O)Nc3cc(Cl)cc(Cl)c3)C[C@@H]42)cc1	Myeloid diff 2 active | Myeloid diff CP1 inactive | GFP autofluor inactive
CSc1ncc(C(=O)Nc2cccnc2)c(C(F)(F)F)n1	none
c1cc(-c2cc3nc(NC4CCCCC4)ccn3n2)ccc1OCCN1CCOCC1	none | Myeloid diff CP1 inactive | GFP autofluor inactive
CCCn1c(SCC(=O)Nc2cc(S(=O)(=O)N3CCCCC3)ccc2C)n[nH]c1=O	none
CC(=O)N1CC=C2C(C#N)=C(N)C(C#N)(C#N)C(CCc3ccccc3)C2C1 (centres undefined)	Myeloid diff 2 active | Myeloid diff CP1 inactive | GFP autofluor inactive
COc1ccc(/C(C)=N/NC(=O)c2ccc(CSc3cccc4cccnc34)cc2)cc1OC	none
CCc1ccc(N(CC(=O)N2CCCC2)S(C)(=O)=O)cc1	none
Cc1cc(C)c2c(=O)n(CC(=O)N3CCC(N4CCCCC4)CC3)sc2n1	none
COC(=O)C1=C(C)Nc2nnnn2C1c1ccco1 (centres undefined)	none (no result: Myeloid diff 2) | Myeloid diff CP1 inactive | GFP autofluor inactive
CN(C(=O)COC(=O)CCC(=O)c1ccc(Cl)cc1)c1c(N)n(Cc2ccccc2)c(=O)[nH]c1=O	none
CN1CCN(C(=O)c2cc3c(c(-c4cccc(-c5cc6ccccc6o5)c4)n2)[C@@H](CCO)N(S(=O)C(C)(C)C)C3)CC1 (some centres undefined)	none
CCC(C)Nc1nc(OC(C(F)(F)F)C(F)(F)F)nc(OC(C(F)(F)F)C(F)(F)F)n1 (centres undefined)	Myeloid diff 2 active | Myeloid diff CP1 inactive | GFP autofluor inactive
O=C(COc1coc(CN2CCCc3ccccc32)cc1=O)Nc1ccc([N+](=O)[O-])cc1	Myeloid diff 2 active | Myeloid diff CP1 inactive | GFP autofluor inactive
O=C(Nc1ccc(S(=O)(=O)N2CCCCC2)cc1)C1CCCN(C(=O)c2ccc(Cl)cc2)C1 (centres undefined)	none | Myeloid diff CP1 inactive | GFP autofluor inactive
CCOC(=O)Cn1nnc(-c2cccc(OC)c2)n1	none | Myeloid diff CP1 inactive | GFP autofluor inactive
O=C(COC(=O)CNS(=O)(=O)c1c(F)cccc1F)NC(=O)NC1CCCCC1	none
O=C(NNC(=O)c1ccc(NC(=O)c2ccccc2)cc1)c1ccc(F)cc1	none
O=c1[nH]c(CN2CCN(c3ccccc3)CC2)nc2scc(-c3ccccc3)c12	Myeloid diff 2 active | Myeloid diff CP1 inactive | GFP autofluor inactive
CC(=O)c1ccc(NS(=O)(=O)c2ccc(C)cc2)cc1	none
CCCN1C(C)C(C(=O)OCC)=CN(Cc2cccc(I)c2)S1(=O)=O (centres undefined)	none
O=C(NCC1CCCCC1)C12CN(Cc3ccccc3)CC1C(c1cccc([N+](=O)[O-])c1)=NO2 (centres undefined)	Myeloid diff 2 active | Myeloid diff CP1 inactive | GFP autofluor inactive
CCOC(=O)c1c(-c2cc(OC)c(OC)c(OC)c2)csc1N	none
Cc1ccc(S(=O)(=O)NCc2ccco2)cc1C(N)=O	Myeloid diff 2 active | Myeloid diff CP1 inactive | GFP autofluor inactive
COC(=O)c1ccccc1NC(=O)Oc1ccc(F)cc1	none | Myeloid diff CP1 inactive | GFP autofluor inactive
CCOc1ccc(Cl)cc1S(=O)(=O)N1CCC(C(=O)N2CCCC2)CC1	none
COc1ccc(/C=N/NC2=NS(=O)(=O)c3ccccc32)cc1OC(C)=O	none | Myeloid diff CP1 inactive | GFP autofluor inactive
O=C(CCc1nnc(C2(c3ccc(Cl)cc3)CCC2)o1)N1CCCC1	none
COc1ccc(/C=N/Nc2c(Cl)cc(Cl)cc2Cl)cc1CN1CCOCC1	none | Myeloid diff CP1 inactive | GFP autofluor inactive
Cn1c(=O)c2cc(NC(=S)NC3CC3)ccc2n1C/C=C/c1ccccc1	Myeloid diff 2 active | Myeloid diff CP1 inactive | GFP autofluor inactive
O=C(Cn1nnc2ccccc21)Nc1ccccc1[N+](=O)[O-]	none
COc1ccc(CC(N)c2csc(NC(=O)c3cccc(OC(F)(F)F)c3)n2)cc1 (centres undefined)	none
O=C1CC(C(=O)N2CCCc3ccccc32)CN1c1ccc(Cl)cc1 (centres undefined)	none | Myeloid diff CP1 inactive | GFP autofluor inactive
Cc1ccc([C@H]2C[C@@H](O)[C@H](n3cc(COC(=O)c4ccccc4)nn3)CN2Cc2cccs2)cc1	none | Myeloid diff CP1 inactive | GFP autofluor inactive
O=C(c1cccc(S(=O)(=O)NCc2ccccc2)c1)N1CCN(c2ccc(F)cc2)CC1	none
COc1ccc(S(=O)(=O)N2C3CCC2CC(NC(=O)C2CC2)C3)cc1 (centres undefined)	none | Myeloid diff CP1 inactive | GFP autofluor inactive
CCOC(=O)C1CCN(Cc2nc3ccc([N+](=O)[O-])cc3c(=O)n2-c2ccc(OC)cc2OC)CC1	none
COc1ccc([C@H]2C[C@H](n3cc(COC(=O)c4ccccc4)nn3)[C@@H](O)CN2C(=O)C2CCCCC2)cc1	none | Myeloid diff CP1 inactive | GFP autofluor inactive
Cc1ccc(CCNC(=O)CCS(=O)(=O)c2cc3c(cc2C)NC(=O)CO3)cc1	none | Myeloid diff CP1 inactive | GFP autofluor inactive
Cc1cc(C(=O)N2CCCC(C(=O)c3cccc(C(F)(F)F)c3)C2)n[nH]1 (centres undefined)	none
Cc1cc(C)cc(N(CC(=O)NC(C)C)C(=O)CCC(=O)Nc2ccccn2)c1	none
Cc1cc(-c2cccs2)c2c(n1)sc1c(=O)[nH]c(=O)[nH]c12	none | Myeloid diff CP1 inactive | GFP autofluor 35.7
CCOc1ccccc1NC(=O)c1ccccc1-c1nc(-c2ccccc2)no1	Myeloid diff 2 active | Myeloid diff CP1 inactive | GFP autofluor inactive
O=C(COC(=O)c1cccnc1Cl)Nc1ccc2c(c1)OCCO2	Myeloid diff 2 active | Myeloid diff CP1 inactive | GFP autofluor inactive
